Measured values collected from several papers.
Each line is one published result; the experiments were not run side by side. Values after ≈ are worked out from the molar mass of the structure shown.
Organism: Candida albicans

Compound | test | test system | conditions | measurement | result
COc1ccc(N=Nc2c(N)nn3c(-c4ccc(C)cc4)cc(-c4ccc(OCc5ccccc5)cc4)nc23)cc1 | microbial killing, broth dilution | ATCC10231 | – | MFC | 125 µg/mL (≈ 231 µM)
Cc1cccc2c(=O)n(-c3ccccc3)c(SCC(=O)NN=Cc3ccc(OS(C)(=O)=O)cc3)nc12 | microbial growth, well diffusion | – | 20 µg/mL | inhibition zone | 4 mm
OC(Cn1cncn1)(Cn1cncn1)c1ccc(F)cc1F | microbial growth, broth dilution | 56452 | 48 h | MIC | 1 µM
CCS(=O)(=O)Oc1ccc(C=NNC(=O)CSc2nc3ccc(Cl)cc3c(=O)n2-c2ccccc2)cc1 | microbial growth, well diffusion | – | 20 µg/mL | inhibition zone | 3 mm
N#CC(=C1C=CC(=NOC(=O)OCc2ccccc2)C=C1)c1ccccc1 | microbial killing, broth dilution | ATCC10231 | 48 h | MFC | 256 µg/mL (≈ 718 µM)
CC(=O)N1CCN(c2ccc(OCC3COC(Cn4ccnc4)(c4ccc(Cl)cc4Cl)O3)cc2)CC1 (centres unmarked) | microbial growth, broth dilution | SP3931 | 48 h | MIC | 2 µM
CCS(=O)(=O)Oc1ccc(C=NNC(=O)CSc2nc3c(C)cccc3c(=O)n2-c2ccccc2)cc1OC | microbial growth, well diffusion | – | 20 µg/mL | inhibition zone | 3 mm
C[C@@H]1[C@H](O)[C@@H](C)/C=C/C=C/C=C/C=C/C=C/C=C/C=C/[C@H](O[C@@H]2O[C@H](C)[C@@H](O)[C@H](N)[C@@H]2O)C[C@@H]2O[C@](O)(C[C@@H](O)C[C@@H](O)[C@H](O)CC[C@@H](O)C[C@@H](O)CC(=O)O[C@H]1C)C[C@H](O)[C@H]2C(=O)O | microbial growth, broth dilution | SP3931 | 48 h | MIC | < 0.25 µM
Cc1ccc(-c2cc(-c3ccc(OCc4ccccc4)cc3)nc3c(N=Nc4ccc(F)cc4)c(N)nn23)cc1 | microbial killing, broth dilution | ATCC10231 | – | MFC | 125 µg/mL (≈ 236 µM)
OC(Cn1cncn1)(Cn1cncn1)c1ccc(F)cc1F | microbial growth, broth dilution | SN152 | 24 h | MIC | 2 µg/mL
C[C@@H]1[C@H](O)[C@@H](C)/C=C/C=C/C=C/C=C/C=C/C=C/C=C/[C@H](O[C@@H]2O[C@H](C)[C@@H](O)[C@H](N)[C@@H]2O)C[C@@H]2O[C@](O)(C[C@@H](O)C[C@@H](O)[C@H](O)CC[C@@H](O)C[C@@H](O)CC(=O)O[C@H]1C)C[C@H](O)[C@H]2C(=O)O | microbial growth, broth dilution | – | – | MIC90 | 0.84 µM (≈ 0.776 µg/mL)
Cc1ccc(N=Nc2c(N)nn3c(-c4ccc(C)cc4)cc(-c4ccc(OCc5ccccc5)cc4)nc23)cc1 | microbial killing, broth dilution | ATCC10231 | – | MFC | 125 µg/mL (≈ 238 µM)
N#CC(=C1C=CC(=NOC(=O)c2ccccc2)C=C1)c1ccccc1 | microbial killing, broth dilution | ATCC10231 | 48 h | MFC | 256 µg/mL (≈ 784 µM)
COc1ccc(N=Nc2c(N)nn3c(-c4ccco4)cc(-c4ccc(OCc5ccccc5)cc4)nc23)cc1 | microbial killing, broth dilution | ATCC10231 | – | MFC | 62.5 µg/mL (≈ 121 µM)
CS(=O)(=O)Oc1ccc(C=NNC(=O)CSc2nc3ccc(Cl)cc3c(=O)n2-c2ccccc2)cc1 | microbial growth, well diffusion | – | 20 µg/mL | inhibition zone | 2 mm
CC(=O)N1CCN(c2ccc(OCC3COC(Cn4ccnc4)(c4ccc(Cl)cc4Cl)O3)cc2)CC1 (centres unmarked) | microbial killing, broth dilution | ATCC10231 | – | MFC | 31.3 µg/mL (≈ 58.9 µM)
C=CC(=O)ON=C1C=CC(=C(C#N)c2ccccc2)C=C1 | microbial killing, broth dilution | ATCC10231 | 48 h | MFC | 4 µg/mL (≈ 14.5 µM)
COc1ccc(C=NNC(=O)CSc2nc3c(C)cccc3c(=O)n2-c2ccccc2)cc1OS(C)(=O)=O | microbial growth, well diffusion | – | 20 µg/mL | inhibition zone | 4 mm
C#CCON=C1C=CC(=C(C#N)c2ccccc2)C=C1 | microbial killing, broth dilution | ATCC10231 | 48 h | MFC | 32 µg/mL (≈ 123 µM)
CCCS(=O)(=O)Oc1ccc(C=NNC(=O)CSc2nc3c(C)cccc3c(=O)n2-c2ccccc2)cc1OC | microbial growth, well diffusion | – | 20 µg/mL | inhibition zone | 4 mm
